Results reported in ChEMBL document CHEMBL1141363, “Synthesis and evaluation of novel heterocyclic MMP inhibitors” (Bioorg Med Chem Lett, 2007).

What was measured:
[1] = biological target: Macrophage metalloelastase (Homo sapiens, UniProt P39900); experiment: Inhibition of MMP12
Summary of the method: (§1)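 Catalytic domains used at final levels of 85 nM (MMP-1), 24 nM (MMP-2), 18 nM (MMP-9) and 84 nM (MMP-12). Each enzyme was premixed with compound (serial 1:2 dilutions, 150 to 1.2) for 30 min at 37 °C. Substrate was added in 50 mM Hepes with 5 mM CaCl2 and 0.05% w/w Brij-35, pH 7.5, then incubated 30 min. Fluorescence read at ex 328/em 393 nm over 45 min, every 50 s.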

Interstitial collagenase = biological target: T1, Interstitial collagenase (Homo sapiens, UniProt P03956); experiment: Inhibition of MMP1; summary of the method: as §1
T1 sequence (P03956 whole entry): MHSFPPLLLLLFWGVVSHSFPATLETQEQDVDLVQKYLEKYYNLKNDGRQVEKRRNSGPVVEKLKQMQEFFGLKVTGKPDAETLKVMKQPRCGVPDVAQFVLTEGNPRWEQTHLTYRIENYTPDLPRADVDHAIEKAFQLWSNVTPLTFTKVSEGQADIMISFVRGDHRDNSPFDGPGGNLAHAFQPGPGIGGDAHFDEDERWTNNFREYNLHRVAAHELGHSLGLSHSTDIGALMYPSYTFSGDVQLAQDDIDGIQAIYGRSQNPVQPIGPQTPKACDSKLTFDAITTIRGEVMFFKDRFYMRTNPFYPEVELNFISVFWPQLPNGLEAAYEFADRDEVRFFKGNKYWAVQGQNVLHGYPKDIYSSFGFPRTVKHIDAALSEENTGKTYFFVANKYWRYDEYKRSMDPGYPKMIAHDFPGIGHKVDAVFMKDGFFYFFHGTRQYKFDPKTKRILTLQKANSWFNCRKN

[2] = biological target: 72 kDa type IV collagenase (Homo sapiens, UniProt P08253); experiment: Inhibition of MMP2; summary of the method: as §1
Chain of 72 kDa type IV collagenase (P08253 whole entry): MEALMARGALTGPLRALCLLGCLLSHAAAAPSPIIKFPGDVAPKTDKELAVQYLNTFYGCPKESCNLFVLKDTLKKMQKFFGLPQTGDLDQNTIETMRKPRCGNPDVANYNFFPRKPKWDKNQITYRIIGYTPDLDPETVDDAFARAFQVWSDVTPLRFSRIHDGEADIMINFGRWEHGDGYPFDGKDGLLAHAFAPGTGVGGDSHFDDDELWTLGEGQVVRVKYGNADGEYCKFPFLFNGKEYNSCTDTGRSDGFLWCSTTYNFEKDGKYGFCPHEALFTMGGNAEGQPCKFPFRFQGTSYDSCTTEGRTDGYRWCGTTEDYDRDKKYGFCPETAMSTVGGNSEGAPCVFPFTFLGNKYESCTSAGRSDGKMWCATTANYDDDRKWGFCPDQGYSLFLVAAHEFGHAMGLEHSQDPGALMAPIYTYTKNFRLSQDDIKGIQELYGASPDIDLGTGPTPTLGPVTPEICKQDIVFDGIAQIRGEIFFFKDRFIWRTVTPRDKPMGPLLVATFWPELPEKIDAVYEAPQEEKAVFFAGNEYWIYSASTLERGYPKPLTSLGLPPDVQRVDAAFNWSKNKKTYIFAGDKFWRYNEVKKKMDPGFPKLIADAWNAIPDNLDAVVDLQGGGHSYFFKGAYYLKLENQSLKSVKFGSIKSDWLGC

[3] = biological target: Matrix metalloproteinase-9 (Homo sapiens, UniProt P14780); experiment: Inhibition of MMP9; summary of the method: as §1
Chain of Matrix metalloproteinase-9 (P14780 whole entry): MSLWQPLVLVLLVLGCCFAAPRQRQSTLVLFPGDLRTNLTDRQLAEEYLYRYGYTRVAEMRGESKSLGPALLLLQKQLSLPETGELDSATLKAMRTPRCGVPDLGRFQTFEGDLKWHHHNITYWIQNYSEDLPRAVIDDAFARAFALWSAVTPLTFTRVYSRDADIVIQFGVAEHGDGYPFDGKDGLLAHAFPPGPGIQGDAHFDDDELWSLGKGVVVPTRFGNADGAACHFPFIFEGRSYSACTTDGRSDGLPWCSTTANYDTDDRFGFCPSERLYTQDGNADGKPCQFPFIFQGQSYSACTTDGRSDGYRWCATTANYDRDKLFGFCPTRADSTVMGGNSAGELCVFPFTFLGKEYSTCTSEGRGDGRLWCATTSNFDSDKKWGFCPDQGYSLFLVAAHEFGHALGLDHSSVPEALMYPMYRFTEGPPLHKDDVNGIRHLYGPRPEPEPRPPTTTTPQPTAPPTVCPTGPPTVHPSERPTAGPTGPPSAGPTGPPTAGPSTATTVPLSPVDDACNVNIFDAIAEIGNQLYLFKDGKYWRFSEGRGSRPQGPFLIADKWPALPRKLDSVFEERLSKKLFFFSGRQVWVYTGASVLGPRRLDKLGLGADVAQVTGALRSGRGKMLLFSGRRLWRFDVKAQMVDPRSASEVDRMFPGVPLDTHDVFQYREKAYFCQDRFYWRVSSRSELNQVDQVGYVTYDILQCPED

Chain of Macrophage metalloelastase (P39900 whole entry, the tested form may be a part): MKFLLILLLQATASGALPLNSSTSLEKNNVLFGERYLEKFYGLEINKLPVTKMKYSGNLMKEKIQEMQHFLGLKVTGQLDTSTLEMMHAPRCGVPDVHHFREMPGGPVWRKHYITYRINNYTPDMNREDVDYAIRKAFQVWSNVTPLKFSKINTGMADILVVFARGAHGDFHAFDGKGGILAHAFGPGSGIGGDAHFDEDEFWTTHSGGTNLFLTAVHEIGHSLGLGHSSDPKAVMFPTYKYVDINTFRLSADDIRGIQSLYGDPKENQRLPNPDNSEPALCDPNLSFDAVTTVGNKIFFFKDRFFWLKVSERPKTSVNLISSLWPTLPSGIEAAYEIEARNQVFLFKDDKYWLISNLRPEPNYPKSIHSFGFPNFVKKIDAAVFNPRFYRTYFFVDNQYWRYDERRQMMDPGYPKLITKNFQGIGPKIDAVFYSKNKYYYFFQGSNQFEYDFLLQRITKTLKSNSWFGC

`O=C(OCc1ccc(C(F)(F)F)cc1)c1cccc(=O)[nH]1` showed an IC50 [1] of 64 µM, an IC50 (Interstitial collagenase) of 24 µM and an IC50 [2] of 112 µM. For the same compound, the IC50 [3] was 101 µM.

Compound `C1=C(n2cc(C3=NCCO3)nn2)CCCC1` has an IC50 [1] greater than 150 µM, an IC50 (Interstitial collagenase) greater than 150 µM and an IC50 [2] greater than 150 µM. For the same compound, the IC50 [3] was greater than 150 µM.

For `O=C(OC1CCC1)c1cccc(=O)[nH]1`, the IC50 [1] was 51 µM, the IC50 (Interstitial collagenase) was 25 µM and the IC50 [2] was 66 µM. It also gave an IC50 [3] of 62 µM.

`COc1cccc(COC(=O)c2cccc(=O)[nH]2)c1` was tested, and the IC50 [1] was 69 µM, the IC50 (Interstitial collagenase) was 69 µM and the IC50 [2] was 70 µM. For the same compound, the IC50 [3] was 88 µM.

`COc1ccc(COC(=O)c2cccc(=O)[nH]2)cc1` showed an IC50 [1] of 105 µM, an IC50 (Interstitial collagenase) of 99 µM and an IC50 [2] of 110 µM. It also gave an IC50 [3] of 100 µM.

Work on `O=C(OCCCCOc1ccccc1)c1cccc(=O)[nH]1` yielded an IC50 [1] of 82 µM, an IC50 (Interstitial collagenase) of 67 µM and an IC50 [2] of 90 µM. It also gave an IC50 [3] of 94 µM.

For `O=C(OCc1ccccc1F)c1cccc(=O)[nH]1`, the IC50 [1] was 68 µM, the IC50 (Interstitial collagenase) was 64 µM and the IC50 [2] was 71 µM. For the same compound, the IC50 [3] was 76 µM.

Work on `O=C(OCc1ccc(F)cc1)c1cccc(=O)[nH]1` yielded an IC50 [1] of 65 µM, an IC50 (Interstitial collagenase) of 23 µM and an IC50 [2] of 71 µM. The IC50 [3] was 3 µM.

`O=C(OCc1c(F)cccc1F)c1cccc(=O)[nH]1` showed an IC50 [1] of 60 µM, an IC50 (Interstitial collagenase) of 35 µM and an IC50 [2] of 66 µM. For the same compound, the IC50 [3] was 60 µM.

`O=C(OCc1c(F)cc(F)cc1F)c1cccc(=O)[nH]1` gave an IC50 [1] of 31 µM, an IC50 (Interstitial collagenase) of 16 µM and an IC50 [2] of 39 µM. It also gave an IC50 [3] of 33 µM.

For `Cc1ccc(COC(=O)c2cccc(=O)[nH]2)cc1`, the IC50 [1] was 69 µM, the IC50 (Interstitial collagenase) was 65 µM and the IC50 [2] was 73 µM. It also gave an IC50 [3] of 68 µM.

`O=C(OCc1c(F)c(F)c(F)c(F)c1F)c1cccc(=O)[nH]1` was tested, and the IC50 [1] was 63 µM, the IC50 (Interstitial collagenase) was 19 µM and the IC50 [2] was 64 µM. For the same compound, the IC50 [3] was 69 µM.

In the case of `O=C(OCc1cccc(Cl)c1)c1cccc(=O)[nH]1`, the IC50 [1] is reported as 46 µM, the IC50 (Interstitial collagenase) is reported as 25 µM and the IC50 [2] is reported as 5 µM. The IC50 [3] was 67 µM.

In the case of `O=C(OCc1cccc(C(F)(F)F)c1)c1cccc(=O)[nH]1`, the IC50 [1] is reported as 82 µM, the IC50 (Interstitial collagenase) is reported as 28 µM and the IC50 [2] is reported as greater than 150 µM. It also gave an IC50 [3] greater than 150 µM.

In the case of `O=C(OCc1ccc(Cl)cc1)c1cccc(=O)[nH]1`, the IC50 [1] is reported as 47 µM, the IC50 (Interstitial collagenase) is reported as 26 µM and the IC50 [2] is reported as 69 µM. It also gave an IC50 [3] of 68 µM.

For `O=C(OCc1ccccc1Br)c1cccc(=O)[nH]1`, the IC50 [1] was 44 µM, the IC50 (Interstitial collagenase) was 19 µM and the IC50 [2] was 57 µM. For the same compound, the IC50 [3] was 59 µM.

`O=C(OCc1cccc(Br)c1)c1cccc(=O)[nH]1` was tested, and the IC50 [1] was 31 µM, the IC50 (Interstitial collagenase) was 22 µM and the IC50 [2] was 68 µM. For the same compound, the IC50 [3] was 67 µM.

`CC(C)=CCOC(=O)c1cccc(=O)[nH]1` was tested, and the IC50 [1] was 67 µM, the IC50 (Interstitial collagenase) was 37 µM and the IC50 [2] was 72 µM. The IC50 [3] was 69 µM.

`CC#CCOC(=O)c1cccc(=O)[nH]1` was tested, and the IC50 [1] was 71 µM, the IC50 (Interstitial collagenase) was 50 µM and the IC50 [2] was 70 µM. The IC50 [3] was 68 µM.

`O=C(OC1CCCCC1)c1cccc(=O)[nH]1` gave an IC50 [1] of 71 µM, an IC50 (Interstitial collagenase) of 32 µM and an IC50 [2] of 101 µM. For the same compound, the IC50 [3] was 94 µM.

Compound `O=C(OCCc1ccccc1)c1cccc(=O)[nH]1` has an IC50 [1] of 68 µM, an IC50 (Interstitial collagenase) of 47 µM and an IC50 [2] of 69 µM. It also gave an IC50 [3] of 81 µM.

`O=C(OCc1cc(F)c(F)cc1F)c1cccc(=O)[nH]1` gave an IC50 [1] of 56 µM, an IC50 (Interstitial collagenase) of 30 µM and an IC50 [2] of 86 µM. For the same compound, the IC50 [3] was 67 µM.

In the case of `O=C(OCc1cccc(F)c1)c1cccc(=O)[nH]1`, the IC50 [1] is reported as 16 µM, the IC50 (Interstitial collagenase) is reported as 28 µM and the IC50 [2] is reported as 70 µM. It also gave an IC50 [3] of 50 µM.

Compound `O=C(OCc1ccccc1)c1cccc(=O)[nH]1` has an IC50 [1] of 69 µM, an IC50 (Interstitial collagenase) of 30 µM and an IC50 [2] of 65 µM. The IC50 [3] was 69 µM.

`O=C(OCc1cc(F)ccc1F)c1cccc(=O)[nH]1` was tested, and the IC50 [1] was 100 µM, the IC50 (Interstitial collagenase) was 70 µM and the IC50 [2] was 70 µM. The IC50 [3] was 85 µM.

`O=C(OCc1cc(F)cc(F)c1)c1cccc(=O)[nH]1` gave an IC50 [1] of 20 µM, an IC50 (Interstitial collagenase) of 41 µM and an IC50 [2] of 69 µM. It also gave an IC50 [3] of 71 µM.

`O=C(OCc1ccccc1Cl)c1cccc(=O)[nH]1` showed an IC50 [1] of 68 µM, an IC50 (Interstitial collagenase) of 51 µM and an IC50 [2] of 69 µM. For the same compound, the IC50 [3] was 81 µM.

In the case of `O=C(OCCOc1ccccc1)c1cccc(=O)[nH]1`, the IC50 [1] is reported as 79 µM, the IC50 (Interstitial collagenase) is reported as 59 µM and the IC50 [2] is reported as greater than 150 µM. The IC50 [3] was 127 µM.
